Data reported in ChEMBL document CHEMBL4229356, “Synthesis and antikinetoplastid evaluation of bis(benzyl)spermidine derivatives” (Eur J Med Chem, 2018).

What was measured:
[1] = system: Trypanosoma brucei gambiense; test: Trypanocidal activity against Trypanosoma brucei gambiense FeoITMAP/1893 after 72 hrs by resazurin dye based assay; type: functional, organism-based; conditions: FeoITMAP/1893, 72 h
Summary of the method: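 T. b. gambiense Feo was grown in supplemented IMDM with 10% FBS. Cells at 4.10⁴/mL were exposed 72 h at 37 °C, 5% CO2 in the dark to two-fold dilutions. Resazurin (450 µM solution) was added for 6 h and read at OD570/OD600. Result given as IC50; pentamidine was the reference.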

Leishmania donovani [2] = test: Antiparasitic activity against Leishmania donovani LV9 axenic amastigotes incubated for 72 hrs by resazurin dye based assay; type: functional, organism-based; conditions: LV9, 72 h
Summary of the method: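 LV9 axenic amastigotes were derived from promastigotes in M-199 at pH 5.5, 37 °C, 5% CO2, and used in log phase. Cells at 10⁶/mL were exposed 72 h to two-fold dilutions from 100 to 0.02 μM. Resazurin was then added for 24 h in the dark and read at OD570/OD600. IC50 is relative to excipient-only controls; miltefosine was the reference.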

[3] = Cytotoxicity against mouse RAW264.7 cells assessed as reduction in cell viability after 48 hrs by resazurin assay; type: cell-based
Summary of the method: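 RAW 264.7 macrophages at 2.10⁴/well were preincubated 24 h, then exposed 48 h at 37 °C, 5% CO2 to two-fold dilutions in DMEM. Resazurin was added for 4 h in the dark and read at OD570/OD600. Result given as CC50.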

[4] = Selectivity index, ratio of CC50 for mouse RAW264.7 cells to IC50 for Leishmania donovani LV9 axenic intramacrophage amastigotes infected in mouse RAW264.7 cells; type: toxicity, cell-based; conditions: read-out: Ratio CC50/IC50
[5] = Selectivity index, ratio of CC50 for mouse RAW264.7 cells to IC50 for Leishmania donovani LV9 axenic amastigotes incubated for 72 hrs by resazurin dye based assay; type: toxicity; conditions: read-out: Ratio CC50/IC50
Leishmania donovani [6] = test: Antiparasitic activity against Leishmania donovani LV9 axenic intramacrophage amastigotes infected in mouse RAW264.7 cells incubated for 48 hrs by Sybr Green 1 dye based fluorescence assay; type: functional, organism-based; conditions: LV9, RAW264.7, 48 h
Summary of the method: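 RAW 264.7 cells at 2.10⁴/well were infected 24 h with axenic amastigotes at a 16:1 parasite to macrophage ratio, then extracellular parasites were removed. Cells were treated 48 h with two-fold dilutions from 100 µM. They were then lysed (freeze-thaw, proteinase K, 55 °C overnight) and total DNA read by SYBR Green I fluorescence against untreated infected cells. Result given as IC50.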

[7] = Selectivity index, ratio of CC50 for mouse RAW264.7 cells to IC50 for Trypanosoma brucei gambiense FeoITMAP/1893; type: toxicity; conditions: read-out: Ratio CC50/IC50
Mus musculus = test: Toxicity in Swiss mouse assessed as death at 100 mg/kg, ip administered as single dose measured up to 30 days; type: organism-based; conditions: in vivo, 720 h
Summary of the method: (§1)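 Swiss mice infected ip with 10,000 T. b. brucei CMP trypanosomes, randomly grouped (six per batch), then given one ip dose of 100 or 10 mg/kg; controls received pentamidine, melarsamine or excipient. Parasitemia followed at days 2, 3, 4 and 30; deaths recorded by day post-treatment; efficacy as mean survival time minus that of excipient-treated controls (days ± SD).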

[8] = system: Trypanosoma brucei brucei; test: Antitrypanosomal activity against Trypanosoma brucei brucei CMP infected in Swiss mouse assessed as change in mean survival time at 100 mg/kg, ip administered as single dose measured up to 30 days; type: functional; summary of the method: as §1
[9] = biological target: Trypanothione reductase (Trypanosoma brucei brucei) (UniProt P39051); test: Inhibition of Trypanosoma brucei trypanothione reductase at 40 uM using 100 uM TS2 as substrate in presence of NADPH by spectrophotometric method relative to control
Summary of the method: (§2)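 Recombinant T. brucei TryR (5-10 mU) in 40 mM Hepes, 1 mM EDTA, pH 7.5, with 100 μM NADPH, 5% DMSO, at 25 °C. Inhibitor was fixed at 40 μM; TS2 at 100 or 40 μM started the reaction. NADPH consumption was followed at 340 nm and % inhibition taken against DMSO-matched controls. Run in triplicate, mean ± SD.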

[10] = biological target: Trypanothione reductase (Trypanosoma brucei brucei) (UniProt P39051); test: Inhibition of Trypanosoma brucei trypanothione reductase at 40 uM using 40 uM TS2 as substrate in presence of NADPH by spectrophotometric method relative to control; summary of the method: as §2
Trypanothione reductase [11] = biological target: T1, Trypanothione reductase (Trypanosoma brucei brucei, UniProt P39051); test: Mixed-type inhibition of Trypanosoma brucei trypanothione reductase assessed as enzyme-inhibitor complex using varying levels of TS2 as substrate in presence of NADPH by Lineweaver-Burk plot analysis
Summary of the method: (§3)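 TryR assay in Hepes/EDTA buffer pH 7.5 with 100 μM NADPH at 25 °C, started with TS2 and read at 340 nm. Inhibition type was assigned from a Lineweaver-Burk plot.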

Trypanothione reductase [12] = biological target: T1, Trypanothione reductase; test: Mixed-type inhibition of Trypanosoma brucei trypanothione reductase assessed as enzyme-inhibitor-substrate complex using varying levels of TS2 as substrate in presence of NADPH by Lineweaver-Burk plot analysis; summary of the method: as §3
Leishmania donovani [13] = test: Antiparasitic activity against Leishmania donovani amastigotes
[14] = Stability in human plasma by HPLC analysis; type: ADME, cell-free; conditions: read-out: Stability
Summary of the method: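 Human plasma was diluted 10-fold in PBS and incubated with 1 mM compound solutions for 0, 2 and 12 h at 37 °C. Samples were quenched with ice-cold acetonitrile, centrifuged, filtered and analysed by C18 reversed-phase HPLC at 25 °C.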

Trypanothione reductase [15] = biological target: T1, Trypanothione reductase; test: Inhibition of Trypanosoma brucei trypanothione reductase using TS2 as substrate in presence of NADPH by spectrophotometric method

T1 sequence (P39051 whole entry): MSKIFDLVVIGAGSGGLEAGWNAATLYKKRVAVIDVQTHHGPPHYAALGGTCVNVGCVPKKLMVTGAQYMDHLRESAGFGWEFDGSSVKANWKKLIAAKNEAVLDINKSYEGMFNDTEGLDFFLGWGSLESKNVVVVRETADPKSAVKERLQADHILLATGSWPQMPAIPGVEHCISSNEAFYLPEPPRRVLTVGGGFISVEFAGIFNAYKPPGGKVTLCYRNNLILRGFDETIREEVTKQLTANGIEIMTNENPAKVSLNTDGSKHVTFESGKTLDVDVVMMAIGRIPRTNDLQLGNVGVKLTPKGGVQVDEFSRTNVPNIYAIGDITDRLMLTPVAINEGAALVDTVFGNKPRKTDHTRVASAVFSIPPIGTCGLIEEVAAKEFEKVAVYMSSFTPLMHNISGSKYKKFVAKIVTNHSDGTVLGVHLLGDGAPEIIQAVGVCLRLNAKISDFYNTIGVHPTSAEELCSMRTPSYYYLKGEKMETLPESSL
Chain of Trypanothione reductase (Trypanosoma brucei brucei) (P39051 whole entry, looked up): as the sequence (P39051 whole entry) above

Row | Compound | IC50 (Leishmania donovani [6]) | inhibition [9] | inhibition [10] | Ki (Trypanothione reductase [11]) | Ki (Trypanothione reductase [12]) | IC50 (Leishmania donovani [13]) | half-life [14] | IC50 (Trypanothione reductase [15]) | IC50 [1] | IC50 (Leishmania donovani [2]) | CC50 at 48 h [3] | selectivity ratio [4] | selectivity ratio at 72 h [5] | selectivity ratio [7] | Activity (Mus musculus) | Survival [8]
1 | CC(C)(C)OC(=O)NCCCCN(CCCN(Cc1ccccc1)Cc1ccccc1)CCCN(Cc1ccccc1)Cc1ccccc1 | 1.5 µM | – | – | – | – | – | – | – | 0.3 µM | 2.5 µM | 12.5 µM | 8.3 | 5 | 41.7 | – | –
2 | Cl.Cl.NCCS[As](SCCN)c1ccc(Nc2nc(N)nc(N)n2)cc1 | – | – | – | – | – | – | – | – | – | – | – | – | – | – | Non-Toxic | >30 days
3 | CC(C)(C)OC(=O)NCCCCNCCCN(Cc1ccc2ccccc2c1)Cc1ccc2ccccc2c1 | 6.1 µM | 45% | 60% | – | – | – | – | – | 0.8 µM | 3.8 µM | 4.3 µM | – | 1.1 | 5.4 | – | –
4 | CC(C)(C)OC(=O)NC1CCC(N(CCCN(Cc2ccc(F)cc2)Cc2ccc(F)cc2)CCCN(Cc2ccc(F)cc2)Cc2ccc(F)cc2)CC1 (configuration not stated) | 17.2 µM | – | – | – | – | – | – | – | 4.2 µM | 10.2 µM | > 100 µM | > 5.8 | > 9.8 | > 23.8 | – | –
5 | CC(C)(C)OC(=O)NC1CCC(NCCCN(Cc2ccc(F)cc2)Cc2ccc(F)cc2)CC1 (configuration not stated) | 6.8 µM | – | – | – | – | – | – | – | 0.5 µM | 6.8 µM | 4.2 µM | – | – | 8.4 | – | –
6 | CC(C)(C)OC(=O)NCCCCN(CCCN(Cc1ccc(F)cc1)Cc1ccc(F)cc1)CCCN(Cc1ccc(F)cc1)Cc1ccc(F)cc1 | 16.6 µM | – | – | – | – | – | – | – | 1.9 µM | 6.6 µM | 12 µM | – | 1.8 | 6.3 | – | –
7 | CC(C)(C)OC(=O)NCCCCNCCCN(Cc1ccc(F)cc1)Cc1ccc(F)cc1 | 14.5 µM | – | – | – | – | – | – | – | 2 µM | 14.7 µM | 8.7 µM | – | – | 4.3 | – | –
8 | N=C(N)c1ccc(OCCCCCOc2ccc(C(=N)N)cc2)cc1.O=S(=O)(O)CCO.O=S(=O)(O)CCO [PENTAMIDINE ISETHIONATE] | – | – | – | – | – | – | – | – | – | – | – | – | – | – | Non-Toxic | >30 days
9 | CC(C)(C)OC(=O)NCCCCNCCCN(Cc1ccsc1)Cc1ccsc1 | 21.1 µM | – | – | – | – | – | – | – | 1.5 µM | 25.3 µM | 16.4 µM | – | – | 10.9 | – | –
10 | NC1CCC(N(CCCN(Cc2ccc(F)cc2)Cc2ccc(F)cc2)CCCN(Cc2ccc(F)cc2)Cc2ccc(F)cc2)CC1 (configuration not stated) | 4.2 µM | – | – | – | – | – | – | – | 10.4 µM | 15.7 µM | 4.5 µM | 1.1 | – | – | – | –
11 | NCCCCN(CCCN(Cc1ccc(F)cc1)Cc1ccc(F)cc1)CCCN(Cc1ccc(F)cc1)Cc1ccc(F)cc1 | 6.5 µM | 30% | > 60% | – | – | – | – | – | 0.1 µM | 2 µM | 1.5 µM | – | – | 15 | – | –

Continued, in another order:

Row | IC50 (Leishmania donovani [6]) | inhibition [9] | inhibition [10] | Ki (Trypanothione reductase [11]) | Ki (Trypanothione reductase [12]) | IC50 (Leishmania donovani [13]) | half-life [14] | IC50 (Trypanothione reductase [15]) | Compound | IC50 [1] | IC50 (Leishmania donovani [2]) | CC50 at 48 h [3] | selectivity ratio [4] | selectivity ratio at 72 h [5] | selectivity ratio [7] | Activity (Mus musculus) | Survival [8]
12 | 35.8 µM | – | – | – | – | – | – | – | NCCCCNCCCN(Cc1ccc(F)cc1)Cc1ccc(F)cc1 | 3.5 µM | 70.3 µM | 33.1 µM | – | – | 9.4 | – | –
13 | 6.6 µM | – | – | – | – | – | – | – | NC1CCC(NCCCN(Cc2ccccc2)Cc2ccccc2)CC1 (configuration not stated) | 2.1 µM | > 100 µM | 7.6 µM | 1.1 | – | 3.6 | – | –
14 | 42 µM | – | – | – | – | – | – | – | CC(C)(C)OC(=O)NCCCCNCCCN(Cc1ccc(OCc2ccccc2)cc1)Cc1ccc(OCc2ccccc2)cc1 | 4.7 µM | 26.4 µM | 33.3 µM | – | 1.3 | 7.1 | – | –
15 | > 100 µM | – | – | – | – | – | – | – | CC(C)(C)OC(=O)NCCCCNCCCN(Cc1cccc(-c2ccccc2)c1)Cc1cccc(-c2ccccc2)c1 | 33.9 µM | 79.5 µM | > 100 µM | – | > 1.2 | > 2.9 | – | –
16 | 5.4 µM | – | – | – | – | – | – | – | CC(C)(C)OC(=O)NC1CCC(NCCCN(Cc2ccccc2)Cc2ccccc2)CC1 (configuration not stated) | 0.7 µM | 14.2 µM | 5.1 µM | – | – | 7.3 | – | –
17 | 3.4 µM | – | – | – | – | – | – | – | CC(C)(C)OC(=O)NCCCCNCCCN(Cc1ccccc1)Cc1ccccc1 | 0.6 µM | 14.6 µM | 12.5 µM | 3.7 | – | 20.8 | – | –
18 | 22.4 µM | – | – | – | – | – | – | – | NCCCCN(CCCN(Cc1ccccc1)Cc1ccccc1)CCCN(Cc1ccccc1)Cc1ccccc1 | 0.9 µM | 57.3 µM | 1.2 µM | – | – | 1.3 | – | –
19 | 59.1 µM | – | – | – | – | – | – | – | NCCCCNCCCN(Cc1ccsc1)Cc1ccsc1 | 6.1 µM | > 100 µM | 52.8 µM | – | – | 8.6 | – | –
20 | 27.4 µM | – | > 50% | 7.5 µM | 20 µM | 25 µM | > 12 h | 8.8 µM | NCCCCNCCCN(Cc1ccccc1)Cc1ccccc1 | 8.8 µM | > 100 µM | 17.7 µM | – | – | 2 | – | –
21 | 8.7 µM | – | 47% | – | – | – | – | – | NCCCCNCCCN(Cc1ccc2ccccc2c1)Cc1ccc2ccccc2c1 | 0.4 µM | 5 µM | 4.9 µM | – | – | 12.2 | – | –
22 | > 100 µM | – | – | – | – | > 3.9 µM | – | – | NCCCCNCCCN(Cc1ccc(OCc2ccccc2)cc1)Cc1ccc(OCc2ccccc2)cc1 | 35.5 µM | 72.2 µM | > 100 µM | – | > 1.4 | > 2.8 | – | –
23 | 27.8 µM | – | – | – | – | – | – | – | NCCCCNCCCN(Cc1cccc(-c2ccccc2)c1)Cc1cccc(-c2ccccc2)c1 | 8.7 µM | 35.7 µM | 30.3 µM | 1.1 | – | 3.5 | – | –
24 | 7.1 µM | – | – | – | – | – | > 12 h | – | NCCCCNCCCN(Cc1ccc(-c2ccccc2)cc1)Cc1ccc(-c2ccccc2)cc1 | 0.2 µM | 3.9 µM | 4.2 µM | – | 1.1 | 21 | – | –
25 | 41.7 µM | – | – | – | – | – | – | – | CC(C)(C)OC(=O)NCCCCNCCCN(Cc1ccc(-c2ccccc2)cc1)Cc1ccc(-c2ccccc2)cc1 | 14.4 µM | 38.5 µM | > 100 µM | > 2.4 | > 2.6 | > 6.9 | – | –
